Assay results reported in ChEMBL document CHEMBL5576048, “A Second-Generation Oral SARS-CoV-2 Main Protease Inhibitor Clinical Candidate for the Treatment of COVID-19” (J Med Chem, 2024).

Assays:
[1] = Lipophilicity, log D of compound at pH 7.4 by shake-flask method; format: physicochemical; settings: buffer
[2] = Passive permeability across apical to basolateral side in dog RRCK cells incubated for 30 mins; format: ADME, cell-based, Canis lupus familiaris; settings: mdckii-le, 0.5 h
[3] = Metabolic stability in human liver microsome assessed as apparent intrinsic clearance in presence of NADPH incubated for 40 mins by LS-MS/MS analysis; format: ADME; settings: microsomes
[4] = target: Replicase polyprotein 1ab (Severe acute respiratory syndrome coronavirus 2, UniProt P0DTD1); assay: Inhibition of SARS-Cov-2 MPro assessed as inhibition constant by FRET assay
SARS-CoV-2 [5] = assay: Antiviral activity against SARS CoV-2 USA_WA1/2020 infected in ACE2 enriched African green monkey Vero E6 cells assessed as reduction in virus-induced cytopathic effect measured after 3 days by celltiter-glo assay; format: functional, organism-based; settings: Severe acute respiratory syndrome coronavirus 2, USA_WA1/2020, Vero C1008, 72 h
SARS-CoV-2 [6] = assay: Antiviral activity against SARS CoV-2 infected in African green monkey Vero E6 cells; format: functional, organism-based; settings: Severe acute respiratory syndrome coronavirus 2, Vero C1008
[7] = Cmax in Wistar Hannover rat at 10 mg/kg, po administered as ASD form in 2% Tween 80 (v/v) in 0.5% (w/v) methyl cellulose in water formulation by LC-MS/MS analysis; format: ADME, organism-based; settings: in vivo
Outline: (§1)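 Parameters come from plasma concentration–time data as mean and individual values (n = 2); exposure for this form was reported as AUC0–∞. Oral F is referenced to a 1 mg/kg i.v. dose.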

[8] = AUC (0 to 24 hrs) in Wistar Hannover rat at 1 mg/kg, iv by LC-MS/MS analysis; format: ADME, organism-based; settings: in vivo
[9] = AUC (0 to 24 hrs) in Wistar Hannover rat at 10 mg/kg, po administered as ASD form in 2% Tween 80 (v/v) in 0.5% (w/v) methyl cellulose in water formulation by LC-MS/MS analysis; format: ADME, organism-based; settings: in vivo
[10] = Volume of distribution at steady state in Wistar Hannover rat at 1 mg/kg, iv by LC-MS/MS analysis; format: ADME, organism-based; settings: in vivo, read-out: Vdss
[11] = Tmax in Wistar Hannover rat at 10 mg/kg, po by LC-MS/MS analysis; format: ADME, organism-based; settings: in vivo
Outline: (§2)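 Male Wistar–Han rats in the fed state were dosed orally at 10 mg/kg, as amorphous solid in solution or crystalline solid in suspension, in 2% (v/v) Tween 80 in 0.5% (w/v) methyl cellulose in water. Parameters were calculated from plasma concentration–time data; mean and individual values given (n = 2). Oral F is set against a 1 mg/kg i.v. dose.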

[12] = Half life in Wistar Hannover rat at 1 mg/kg, iv by LC-MS/MS analysis; format: ADME, organism-based; settings: in vivo
[13] = AUC (0 to 24 hrs) in Wistar Hannover rat at 10 mg/kg, po by LC-MS/MS analysis; format: ADME, organism-based; settings: in vivo; outline: as §2
[14] = Tmax in Wistar Hannover rat at 10 mg/kg, po administered as ASD form in 2% Tween 80 (v/v) in 0.5% (w/v) methyl cellulose in water formulation by LC-MS/MS analysis; format: ADME, organism-based; settings: in vivo; outline: as §1
[15] = Clearance in Wistar Hannover rat at 1 mg/kg, iv by LC-MS/MS analysis; format: ADME, organism-based; settings: in vivo
[16] = Oral bioavailability in Wistar Hannover rat at 10 mg/kg by LC-MS/MS analysis; format: ADME, organism-based; settings: in vivo; outline: as §2
[17] = Oral bioavailability in Wistar Hannover rat at 10 mg/kg administered as ASD form in 2% Tween 80 (v/v) in 0.5% (w/v) methyl cellulose in water formulation by LC-MS/MS analysis; format: ADME, organism-based; settings: in vivo; outline: as §1
[18] = Renal clerance in Wistar Hannover rat at 1 mg/kg, iv by LC-MS/MS analysis; format: ADME, organism-based; settings: in vivo
[19] = Cmax in Wistar Hannover rat at 10 mg/kg, po by LC-MS/MS analysis; format: ADME, organism-based; settings: in vivo; outline: as §2
[20] = Cmax in Wistar Hannover rat at 10 mg/kg, po administered as crystalline form in 2% Tween 80 (v/v) in 0.5% (w/v) methyl cellulose in water formulation by LC-MS/MS analysis; format: ADME, organism-based; settings: in vivo; outline: as §2
[21] = Tmax in Wistar Hannover rat at 10 mg/kg, po administered as crystalline form in 2% Tween 80 (v/v) in 0.5% (w/v) methyl cellulose in water formulation by LC-MS/MS analysis; format: ADME, organism-based; settings: in vivo; outline: as §2
[22] = Oral bioavailability in Wistar Hannover rat at 10 mg/kg administered as crystalline form in 2% Tween 80 (v/v) in 0.5% (w/v) methyl cellulose in water formulation by LC-MS/MS analysis; format: ADME, organism-based; settings: in vivo; outline: as §2
[23] = AUC (0 to 24 hrs) in Wistar Hannover rat at 10 mg/kg, po administered as crystalline form in 2% Tween 80 (v/v) in 0.5% (w/v) methyl cellulose in water formulation by LC-MS/MS analysis; format: ADME, organism-based; settings: in vivo; outline: as §2
in vivo [24] = settings: Wistar Hannover, rat, po, 100 mg/kg
in vivo [25] = settings: Wistar Hannover, rat, po, 100 mg/kg; remark: listed apart in the source
in vivo [26] = settings: Wistar Hannover, rat, po, 1000 mg/kg
in vivo [27] = settings: Wistar Hannover, rat, po, 1000 mg/kg; remark: listed apart in the source
[28] = AUC (0 to 24 hrs) in Wistar Hannover rat at 100 mg/kg, po administered as crystalline MTBE in 10% (v/v) ethanol/10% (v/v) capmul MCM/35% (v/v) PEG400/45% (v/v) Tween 80 formulation by LC-MS/MS analysis; format: ADME, organism-based; settings: in vivo
[29] = AUC (0 to 24 hrs) in Wistar Hannover rat at 1000 mg/kg, po administered as crystalline MTBE in 10% (v/v) ethanol/10% (v/v) capmul MCM/35% (v/v) PEG400/45% (v/v) Tween 80 formulation by LC-MS/MS analysis; format: ADME, organism-based; settings: in vivo
in vivo [30] = settings: Wistar Hannover, rat, po, 10 mg/kg
[31] = AUC (0 to 24 hrs) in Wistar Hannover rat at 100 mg/kg, po administered as crystalline anhydrous form in 2% (v/v) Tween 80/98% 0.5% (w/v) methyl cellulose in water formulation by LC-MS/MS analysis; format: ADME, organism-based; settings: in vivo
Outline: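 Single high oral dose of 100 mg/kg in male Wistar–Han rats in the fed state, given as crystalline suspension in 2% (v/v) Tween 80 in 0.5% (w/v) methylcellulose in water. Parameters were derived from plasma concentration–time data and reported as mean ± S.D. (n = 3) or mean and individual values (n = 2).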

[32] = AUC (0 to 24 hrs) in Wistar Hannover rat at 10 mg/kg, po administered as crystalline MTBE in 10% (v/v) ethanol/10% (v/v) capmul MCM/35% (v/v) PEG400/45% (v/v) Tween 80 formulation by LC-MS/MS analysis; format: ADME, organism-based; settings: in vivo

Compound | logD [1] | permeability [2] | CLH(app) [3] | Ki [4] | EC50 (SARS-CoV-2 [5]) | also measured
CNC(=O)N[C@H](C(=O)N1C[C@H]2[C@@H]([C@H]1C(=O)N[C@H](C#N)C[C@@H]1CCNC1=O)C2(C)C)C(C)(C)C | 0.77 | 0.62 10^-6 cm/s | < 7.12 µL/min/mg |  |  | 
COC(=O)N[C@H](C(=O)N1C[C@H](OC(F)F)C[C@H]1C(=O)N[C@H](C#N)C[C@@H]1CCNC1=O)C(C)(C)C | 0.6 | 0.76 10^-6 cm/s | < 7.12 µL/min/mg | 3.88 nM | 450 nM | 
COC(=O)N[C@H](C(=O)N1C[C@H](C(F)(F)F)C[C@H]1C(=O)N[C@H](C#N)C[C@@H]1CC(O)NC1=O)C(C)(C)C (stereo not given in full) |  |  |  | 13 nM |  | EC50 (SARS-CoV-2 [6]): 1650 nM
COC(=O)N[C@H](C(=O)N1C[C@H](C(F)(F)F)C[C@H]1C(=O)N[C@H](C#N)C[C@@H]1CCCNC1=O)C(C)(C)C | 1.2 | 0.4 10^-6 cm/s | 9.5 µL/min/mg | 0.17 nM | 46.2 nM | 
COC(=O)N[C@H](C(=O)N1C[C@H](C(F)(F)F)C[C@H]1C(=O)N[C@H](C#N)C[C@@H]1CCCNC1=O)C(C)C | 0.7 | 0.63 10^-6 cm/s | < 7.12 µL/min/mg | 1.13 nM | 78.9 nM | Cmax [7]: 177 ng/mL; AUC(0-t) [8]: 467 ng·h/mL; AUC(0-t) [9]: 380 ng·h/mL; Vd [10]: 0.55 L/kg; Tmax [11]: 22.8 min; half-life [12]: 114 min; AUC(0-t) [13]: 359 ng·h/mL; Tmax [14]: 22.8 min; clearance [15]: 35.6 mL/min/kg; bioavailability [16]: 7.7%; bioavailability [17]: 8.1%; CL renal [18]: 7.6 mL/min/kg; Cmax [19]: 310 ng/mL
CC(C)(C)[C@H](NC(=O)C(F)(F)F)C(=O)N1C[C@H](OC(F)F)C[C@H]1C(=O)N[C@H](C#N)C[C@@H]1CCNC1=O | 1.2 | 1.25 10^-6 cm/s | < 7.12 µL/min/mg | 2.83 nM | 193 nM | Cmax [7]: 92.8 ng/mL; AUC(0-t) [8]: 502 ng·h/mL; AUC(0-t) [9]: 212 ng·h/mL; Vd [10]: 1.05 L/kg; Cmax [20]: 272 ng/mL; half-life [12]: 306 min; Tmax [21]: 30 min; bioavailability [22]: 11.9%; Tmax [14]: 45 min; clearance [15]: 33.1 mL/min/kg; bioavailability [17]: 4.2%; CL renal [18]: 4.5 mL/min/kg; AUC(0-t) [23]: 599 ng·h/mL
COC(=O)N[C@H](C(=O)N1C[C@H](OC(F)(F)F)C[C@H]1C(=O)N[C@H](C#N)C[C@@H]1CCNC1=O)C(C)(C)C | 1 | 2.05 10^-6 cm/s | < 7.12 µL/min/mg | 0.63 nM | 141 nM | AUC(0-t) [8]: 650 ng·h/mL; Vd [10]: 0.87 L/kg; Tmax [11]: 15 min; half-life [12]: 360 min; AUC(0-t) [13]: 559 ng·h/mL; clearance [15]: 25.4 mL/min/kg; bioavailability [16]: 8.6%; CL renal [18]: 8.1 mL/min/kg; Cmax [19]: 358 ng/mL
CC(C)(C)[C@H](NC(=O)C(F)(F)F)C(=O)N1C[C@H]2[C@@H]([C@H]1C(=O)N[C@H](C#N)C[C@@H]1CCNC1=O)C2(C)C | 1.9 | 1.03 10^-6 cm/s |  |  | 81.4 nM | Tmax (in vivo [24]): 1.4 h; Tmax (in vivo [25]): 45 min; Tmax (in vivo [26]): 1 h; Cmax (in vivo [27]): 88.3 µg/mL; AUC(0-t) [28]: 68300 ng·h/mL; AUC(0-t) [29]: 746 µg·h/mL; Tmax (in vivo [30]): 1.5 h; AUC(0-t) [31]: 18000 ng·h/mL; AUC(0-t) [32]: 3190 ng·h/mL
CC(C)(C)[C@H](NC(=O)C(F)(F)F)C(=O)N1C[C@H](OC(F)(F)F)C[C@H]1C(=O)N[C@H](C#N)C[C@@H]1CCNC1=O | 1.7 | 1.12 10^-6 cm/s | < 9.42 µL/min/mg | 0.71 nM | 80.9 nM | 
COC(=O)N[C@H](C(=O)N1C[C@H](C(F)(F)F)C[C@H]1C(=O)N[C@H](C#N)C[C@@H]1CCNC1=O)C(C)C | 0.9 | 0.5 10^-6 cm/s | < 7.12 µL/min/mg | 13.3 nM | 488 nM | 
CC(C)(C)[C@H](NC(=O)C(F)(F)F)C(=O)N1C[C@H](C(F)(F)F)C[C@H]1C(=O)N[C@H](C#N)C[C@@H]1CCNC1=O | 1.4 | 0.71 10^-6 cm/s | 13 µL/min/mg | 4.46 nM | 65.5 nM | 
COC(=O)N[C@H](C(=O)N1C[C@H]2[C@@H]([C@H]1C(=O)N[C@H](C#N)C[C@@H]1CCNC1=O)C2(C)C)C(C)(C)C | 1.2 | 0.61 10^-6 cm/s | 8.1 µL/min/mg |  |  | 
